Data: ChEMBL document CHEMBL2384941, “A small molecule inhibitor of fungal histone acetyltransferase Rtt109” (Bioorg Med Chem Lett, 2013)
Activity calls are given as the source filed them. The calls are words filed in the database; no cut-off is given here.

Legend:
[1] = tested on: Rtt109 (Saccharomyces cerevisiae); experiment: Inhibition of Vps75-stimulated recombinant Saccharomyces cerevisiae 6xHis-tagged histone acetyltransferase Rtt109 using H3n21 peptide and acetyl-coenzyme A as substrate assessed as release of CoA at 0.3 to 10 uM preincubated for 5 mins with H3n21 followed by acetyl-coenzyme A addition measured …
[2] = tested on: Candida albicans; experiment: Inhibition of histone acetyltransferase Rtt109 in Candida albicans assessed as camptothecin-induced DNA damage
[3] = molecular target: Histone acetyltransferase p300 (Homo sapiens) (UniProt Q09472); experiment: Inhibition of N-terminal 6xHis-Flag epitope-tagged histone acetyltransferase p300 catalytic domain (1195 to 1810) (unknown origin) expressed in Escherichia coli BL21 using acetyl-coenzyme A as substrate assessed as release of coenzyme A incubated for 5 mins prior to acetyl-coenzyme A addition measured every 2 mins for 10 mins by ThioGlo1 assay
Histone acetyltransferase p300 (Homo sapiens), sequence (Q09472 whole entry, the tested form may be a part): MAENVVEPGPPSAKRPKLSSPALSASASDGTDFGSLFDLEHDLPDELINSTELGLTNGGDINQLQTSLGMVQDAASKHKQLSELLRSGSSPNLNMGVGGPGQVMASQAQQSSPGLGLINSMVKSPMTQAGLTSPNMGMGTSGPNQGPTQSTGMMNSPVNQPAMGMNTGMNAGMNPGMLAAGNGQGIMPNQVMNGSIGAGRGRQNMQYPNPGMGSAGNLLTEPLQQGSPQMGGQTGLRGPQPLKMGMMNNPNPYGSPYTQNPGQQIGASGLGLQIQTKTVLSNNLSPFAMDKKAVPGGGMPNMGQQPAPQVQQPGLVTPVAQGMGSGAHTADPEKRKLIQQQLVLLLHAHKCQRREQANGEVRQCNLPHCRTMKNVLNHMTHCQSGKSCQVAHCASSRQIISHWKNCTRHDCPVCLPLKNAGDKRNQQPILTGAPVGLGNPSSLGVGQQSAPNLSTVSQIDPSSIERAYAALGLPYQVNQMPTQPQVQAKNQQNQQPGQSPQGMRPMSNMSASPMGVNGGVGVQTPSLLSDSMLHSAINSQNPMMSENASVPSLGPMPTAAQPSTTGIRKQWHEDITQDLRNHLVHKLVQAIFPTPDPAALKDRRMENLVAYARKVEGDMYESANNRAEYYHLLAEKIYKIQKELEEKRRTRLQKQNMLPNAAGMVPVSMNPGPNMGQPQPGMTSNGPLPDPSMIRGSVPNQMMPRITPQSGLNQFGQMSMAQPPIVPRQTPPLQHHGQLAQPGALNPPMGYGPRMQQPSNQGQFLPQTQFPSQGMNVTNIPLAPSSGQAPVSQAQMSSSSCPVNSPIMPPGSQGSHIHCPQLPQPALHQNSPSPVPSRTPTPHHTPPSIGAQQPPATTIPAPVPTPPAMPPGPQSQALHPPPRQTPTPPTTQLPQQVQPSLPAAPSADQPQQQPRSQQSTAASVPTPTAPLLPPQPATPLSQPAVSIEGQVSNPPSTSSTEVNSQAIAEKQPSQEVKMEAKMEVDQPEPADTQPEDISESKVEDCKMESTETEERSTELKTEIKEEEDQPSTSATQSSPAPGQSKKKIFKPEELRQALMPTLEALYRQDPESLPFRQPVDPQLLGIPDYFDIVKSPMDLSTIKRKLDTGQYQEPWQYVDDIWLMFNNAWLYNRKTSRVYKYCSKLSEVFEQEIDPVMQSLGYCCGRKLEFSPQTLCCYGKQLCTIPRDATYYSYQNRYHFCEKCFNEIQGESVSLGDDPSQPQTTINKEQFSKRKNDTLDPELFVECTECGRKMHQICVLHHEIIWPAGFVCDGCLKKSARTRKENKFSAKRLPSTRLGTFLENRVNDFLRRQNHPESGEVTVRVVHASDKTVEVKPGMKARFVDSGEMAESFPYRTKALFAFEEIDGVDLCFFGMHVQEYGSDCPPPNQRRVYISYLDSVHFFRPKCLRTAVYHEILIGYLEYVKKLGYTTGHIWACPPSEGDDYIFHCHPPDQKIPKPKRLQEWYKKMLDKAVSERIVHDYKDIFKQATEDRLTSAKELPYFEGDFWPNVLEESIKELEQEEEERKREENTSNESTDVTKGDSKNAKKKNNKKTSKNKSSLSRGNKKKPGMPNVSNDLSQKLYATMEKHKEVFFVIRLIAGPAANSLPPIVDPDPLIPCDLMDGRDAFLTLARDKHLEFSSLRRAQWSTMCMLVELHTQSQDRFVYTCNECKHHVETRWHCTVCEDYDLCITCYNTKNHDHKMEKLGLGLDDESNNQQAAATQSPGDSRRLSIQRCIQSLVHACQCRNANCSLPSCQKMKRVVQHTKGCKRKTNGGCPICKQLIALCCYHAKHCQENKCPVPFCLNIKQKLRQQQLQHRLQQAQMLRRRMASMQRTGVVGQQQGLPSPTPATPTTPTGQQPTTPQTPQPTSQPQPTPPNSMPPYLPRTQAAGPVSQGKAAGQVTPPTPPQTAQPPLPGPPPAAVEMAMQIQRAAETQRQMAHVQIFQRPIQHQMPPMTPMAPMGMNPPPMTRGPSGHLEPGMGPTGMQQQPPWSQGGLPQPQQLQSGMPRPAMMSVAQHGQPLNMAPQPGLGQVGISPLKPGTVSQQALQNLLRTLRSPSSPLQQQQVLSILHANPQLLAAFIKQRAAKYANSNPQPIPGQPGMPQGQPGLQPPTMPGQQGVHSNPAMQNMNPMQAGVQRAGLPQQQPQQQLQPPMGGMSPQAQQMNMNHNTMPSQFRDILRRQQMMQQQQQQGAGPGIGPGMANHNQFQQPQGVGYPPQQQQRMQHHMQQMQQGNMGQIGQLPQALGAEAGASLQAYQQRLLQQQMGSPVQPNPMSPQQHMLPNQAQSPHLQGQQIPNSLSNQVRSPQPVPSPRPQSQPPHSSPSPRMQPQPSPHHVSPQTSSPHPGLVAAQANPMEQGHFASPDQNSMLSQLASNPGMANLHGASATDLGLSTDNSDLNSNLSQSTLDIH
Outline: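 p300 (15 µg/ml) or Gcn5 (3.1 µg/ml, 61 nM) with 15 µM H3n21 peptide. Pre-incubated 5 min at 30°C with compound (up to 100 µM) or DMSO. Started with 30 µM acetyl-CoA. Released CoA quantified every 2 min over the first 10 min. Rates from linear regression of product versus time.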

[4] = molecular target: T1, Histone acetyltransferase SAS2 (Saccharomyces cerevisiae (strain ATCC 204508 / S288c) (Baker's yeast)) (UniProt P40963); experiment: Inhibition of Vps75-stimulated recombinant Saccharomyces cerevisiae 6xHis-tagged histone acetyltransferase Rtt109 using H3n21 peptide and acetyl-coenzyme A as substrate assessed as release of coenzyme A at 56 1.3 nM incubated for 5 mins prior to acetyl-coenzyme A addition measured every 2 mins for 10 mins by ThioGlo1 assay relative to control
T1 sequence (whole entry): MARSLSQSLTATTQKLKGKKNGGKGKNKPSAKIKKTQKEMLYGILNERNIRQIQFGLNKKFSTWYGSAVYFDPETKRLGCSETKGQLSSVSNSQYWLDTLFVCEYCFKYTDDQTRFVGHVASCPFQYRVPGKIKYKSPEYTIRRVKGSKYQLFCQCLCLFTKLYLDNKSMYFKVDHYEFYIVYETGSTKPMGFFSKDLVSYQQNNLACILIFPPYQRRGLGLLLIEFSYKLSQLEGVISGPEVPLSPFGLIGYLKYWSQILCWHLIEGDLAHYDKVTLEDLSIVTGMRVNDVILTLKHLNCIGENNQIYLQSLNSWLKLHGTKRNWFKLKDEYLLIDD

[5] = molecular target: T2, Lysine-specific demethylase 4A (Homo sapiens, UniProt O75164); experiment: Inhibition of JMJD2A tudor domain (unknown origin) using histone H4 peptide trimethylated on lysine 20 as substrate
T2 sequence (O75164 whole entry): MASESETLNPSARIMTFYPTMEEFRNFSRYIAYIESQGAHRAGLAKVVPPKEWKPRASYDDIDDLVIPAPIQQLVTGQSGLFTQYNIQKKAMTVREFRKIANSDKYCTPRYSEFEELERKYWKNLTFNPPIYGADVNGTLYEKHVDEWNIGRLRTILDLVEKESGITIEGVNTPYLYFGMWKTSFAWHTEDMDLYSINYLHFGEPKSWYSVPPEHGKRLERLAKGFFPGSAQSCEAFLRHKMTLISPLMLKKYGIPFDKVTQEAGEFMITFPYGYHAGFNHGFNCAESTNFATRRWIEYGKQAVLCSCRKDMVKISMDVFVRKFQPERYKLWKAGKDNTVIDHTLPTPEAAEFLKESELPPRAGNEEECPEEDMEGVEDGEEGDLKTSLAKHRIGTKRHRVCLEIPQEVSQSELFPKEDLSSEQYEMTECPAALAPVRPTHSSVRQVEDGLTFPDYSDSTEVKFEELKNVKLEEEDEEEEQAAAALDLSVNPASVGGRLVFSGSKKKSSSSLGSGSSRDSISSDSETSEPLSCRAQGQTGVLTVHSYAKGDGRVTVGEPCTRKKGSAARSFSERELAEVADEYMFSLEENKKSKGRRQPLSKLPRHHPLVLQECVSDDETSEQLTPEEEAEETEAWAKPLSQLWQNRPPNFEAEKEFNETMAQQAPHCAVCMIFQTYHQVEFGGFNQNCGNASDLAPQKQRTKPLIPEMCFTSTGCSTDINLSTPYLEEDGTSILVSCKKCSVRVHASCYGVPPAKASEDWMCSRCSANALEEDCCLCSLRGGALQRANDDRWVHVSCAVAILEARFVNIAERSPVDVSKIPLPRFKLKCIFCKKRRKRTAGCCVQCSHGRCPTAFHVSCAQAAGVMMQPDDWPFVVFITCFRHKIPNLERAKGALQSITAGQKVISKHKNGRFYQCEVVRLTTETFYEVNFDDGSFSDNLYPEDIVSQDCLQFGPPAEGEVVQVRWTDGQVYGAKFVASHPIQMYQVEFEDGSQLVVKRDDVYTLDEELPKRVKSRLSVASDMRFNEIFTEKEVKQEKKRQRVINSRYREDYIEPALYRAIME

[6] = molecular target: Histone acetyltransferase RTT109 (Saccharomyces cerevisiae) (UniProt Q07794); experiment: Irreversible inhibition of Vps75-stimulated recombinant Saccharomyces cerevisiae 6xHis-tagged histone acetyltransferase Rtt109 using H3n21 peptide as substrate assessed as release of coenzyme A at […] after 4 hrs by 10 fold dilution assay relative to control; set-up: scale not given: the % may be the effect or the level left
Histone acetyltransferase RTT109 (Saccharomyces cerevisiae), sequence (Q07794 whole entry, looked up, the tested form may be a part): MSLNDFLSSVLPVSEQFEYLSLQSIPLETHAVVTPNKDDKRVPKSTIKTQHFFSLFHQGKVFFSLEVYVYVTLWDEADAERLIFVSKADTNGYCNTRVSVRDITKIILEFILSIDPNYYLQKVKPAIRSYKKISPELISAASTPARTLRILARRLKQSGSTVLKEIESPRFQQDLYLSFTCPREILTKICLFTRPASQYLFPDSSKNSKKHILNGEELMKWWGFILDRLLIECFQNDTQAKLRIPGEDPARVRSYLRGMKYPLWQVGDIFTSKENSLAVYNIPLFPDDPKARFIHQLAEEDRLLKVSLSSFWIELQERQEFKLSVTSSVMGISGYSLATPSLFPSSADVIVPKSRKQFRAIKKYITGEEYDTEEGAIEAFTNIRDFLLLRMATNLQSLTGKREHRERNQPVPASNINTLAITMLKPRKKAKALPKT

[7] = molecular target: Histone acetyltransferase p300 (Homo sapiens) (UniProt Q09472); experiment: Inhibition of N-terminal 6xHis-Flag epitope-tagged histone acetyltransferase p300 catalytic domain (1195 to 1810) (unknown origin) expressed in Escherichia coli BL21 using (H3-H4)2 peptide and acetyl-coenzyme A as substrate assessed as inhibition of lysine acetylation incubated for 5 mins prior to acetyl-coenzyme A addition measured after 30 mins by ELISA
Outline: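 p300 (15 µg/ml) with […] (H3-H4)2 tetramers. Pre-incubated 5 min with compound or DMSO, then started with 15 µM acetyl-CoA. Run 30 min at 30°C. Lysine acetylation detected by ELISA with a polyclonal anti-acetyllysine antibody.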

[8] = molecular target: Histone acetyltransferase RTT109 (Saccharomyces cerevisiae) (UniProt Q07794); experiment: Inhibition of Vps75-stimulated recombinant Saccharomyces cerevisiae 6xHis-tagged histone acetyltransferase Rtt109 using H3n21 peptide as substrate assessed as release of coenzyme A at […] by ThioGlo1 assay relative to control; set-up: scale not given: the % may be the effect or the level left
[9] = tested on: Candida albicans; experiment: Inhibition of histone acetyltransferase Rtt109 in Candida albicans assessed as inhibition of H3K56 acetylation
[10] = tested on: Rtt109 (Saccharomyces cerevisiae); experiment: Inhibition of Vps75-stimulated recombinant Saccharomyces cerevisiae 6xHis-tagged histone acetyltransferase Rtt109 using H3n21 peptide and acetyl-coenzyme A as substrate assessed as release of CoA at 0.1 to 1 uM preincubated for 5 mins with H3n21 followed by acetyl-coenzyme A addition measured after …

SMILES: CCCCC1(c2ccccc2)NC(=O)N(CC(=O)NCc2ccc(Cl)cc2Cl)C1=O (stereo unspecified)
- inhibition [1]: inactive

SMILES: CC(C)CC1(c2ccccc2)NC(=O)N(CC(=O)NCc2ccc(Cl)cc2Cl)C1=O (stereo unspecified)
- inhibition [1]: inactive

SMILES: CCC1(c2ccc(F)cc2)NC(=O)N(CC(=O)NCc2ccc(Cl)cc2Cl)C1=O (stereo unspecified)
- inhibition [1]: inactive

SMILES: CCCC1(c2ccccc2)NC(=O)N(Cc2ccc(F)cc2Cl)C1=O (stereo unspecified)
- inhibition [1]: inactive

SMILES: CC(C)c1ccc(C2(C)NC(=O)N(CC(=O)N(C)Cc3c(F)cccc3Cl)C2=O)cc1 (stereo unspecified)
- inhibition [1]: inactive

SMILES: CN(Cc1c(F)cccc1Cl)C(=O)CN1C(=O)NC2(CCCCc3ccccc32)C1=O (stereo unspecified)
- inhibition [1]: inactive

SMILES: CCCC1(c2ccccc2)NC(=O)N(Cc2c(F)cccc2Cl)C1=O (stereo unspecified)
- inhibition [1]: inactive

SMILES: CCC[C@]1(c2ccccc2)NC(=O)N(CC(=O)N(C)Cc2c(F)cccc2Cl)C1=O
- inhibition [2]: inactive
- inhibition [3]: inactive
- inhibition [4]: 50%
- IC50 [5]: 25 µM
- Activity [6]: 33%
- inhibition [7]: inactive
- Activity [8]: 47%
- inhibition [9]: inactive

SMILES: CCC1(c2ccccc2)NC(=O)N(CC(=O)N(C)Cc2c(F)cccc2Cl)C1=O (stereo unspecified)
- inhibition [10]: Active
